Assay [1] can be described thus: inhibitors of TNFa-induced NFkB p65 translocation, primary screen, imaging, HUVEC, MLSMR starter and 10KST1 sets (AID 438;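 active = inhibition above 20% together with a positive visual image hit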;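 also: compound added about 3h40 before a 20 min TNFalpha stimulation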;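 as to inhibition: signal is the nuclear over cytoplasmic p65 intensity ratio per well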). To be noted: HUVEC TNFa-induced p65 nuclear translocation; cell count: measured here: nuclei count (cytotoxicity indicator), at 2.08 µM; inhibition: at 2 µM, stronger effect = higher value, 0% TNFa-plus-vehicle, 100% no-TNFa wells.
Assay [2] is described as follows: endothelial E-selectin expression blockers – imaging, HUVEC, immunofluorescence, MLSMR starter and 10KST1 sets, primary screen (AID 487;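 active = visually confirmed hit in the image check and inhibition above 20%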;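 as to inhibition: signal is fraction of cell area covered by stained E-selectin grains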;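 as to nuclei count: 100% = median nuclei count of all wells on the same plate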). To be noted: HUVEC TNFalpha-induced E-selectin immunofluorescence imaging, at 2 µM; inhibition: stronger effect = higher value; nuclei count: measured here: cell number, toxicity.
Assay [3] is described as follows: Primary imaging screen for DUSP6 inhibitors that restore phospho-Erk in transfected HeLa cells, chemical complementation (AID 609;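 active = compounds giving at least 50% inhibition in the cell-based MKP-3 phosphatase rescue imaging test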;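 as to inhibition: phospho-Erk level distribution per well compared with pooled transfected vehicle control wells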). To be noted: HeLa MKP-3 transfected, phospho-Erk imaging KS statistic, at 10 µM, cells stimulated with TPA for 15 min.
Assay [4] concerns the target Dual specificity protein phosphatase 6 (Homo sapiens) (UniProt Q16828). The description is as above. To be noted: HeLa MKP-3 transfected, phospho-Erk imaging KS statistic; at 10 µM; stronger effect = higher value; cells stimulated with TPA for 15 min.
Assay [5] concerns the target Voltage-gated potassium channel subunit beta-2 (Rattus norvegicus) (UniProt P62483). Kind of assay: inhibitors of rat Kvbeta2 reductase activity – biochemical, NADPH fluorescence, primary screen (AID 622;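 active = fluorescence slope higher than the sample average by over 3 SD, cut at about -0.22 in these data, passing the limit was not always enough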;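 also: slope of raw intensity against log time taken from 70 to 1610 s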). Conditions: recombinant KvBeta, 4-cyanobenzaldehyde reduction, at 10 µM, stronger effect = higher value.
Assay [6] has the same target. Kind of assay: enhancers of rat Kvbeta2 NADPH turnover – biochemical, NADPH fluorescence, primary screen (AID 623).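 Also: fluorescence intensity change per second fitted from 20 to 320 s.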 Conditions: Recombinant KvBeta, NADPH fluorescence decrease slope, 10 min; at 10 µM; stronger effect = lower value.
Assay [7] concerns the target Alpha-2C adrenergic receptor (Homo sapiens) (UniProt P18825). In words: compounds altering alpha2C-coupled GIRK flux – cell-based, HEK293 alpha2C/GIRK1/2, thallium flux, primary screen (AID 624;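 active = fluorescence slope after compound addition differing from the mean of all screened samples at 99.7% confidence, in either direction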;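 also: slope of fluorescence ratio to pre-addition baseline per second over 15 to 24 s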). To be noted: thallium flux BTC fluorescence, at 10 µM, actives lie on both sides.
Assay [8] can be described thus: inhibitors of larval lipid processing in zebrafish, primary screen, whole organism, PED6 fluorescence, gall bladder and intestine (AID 686;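 active = a full or partial loss of lipid-probe fluorescence in the fish gall bladder, intestine or both, judged by eye; inactive = no fluorescence loss, or compound toxic to the fish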;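 also: larvae 5 to 7 days old with five fish per well; signal comes from phospholipase A2 cleavage of quenched PED6 carried via bile; overnight exposure to compound and PED6 before scoring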). To be noted: Zebrafish larvae PED6 lipid processing, fluorescence scoring; screened at 20 µM (by protocol). The method, boiled down: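 Test system – live zebrafish larvae aged 5-7 days, whole organism · Buffer or medium – E3 fish medium · Reagent – quenched phospholipase substrate PED6, 100 nM final, ingested by larvae · Doses – 20 µM single dose · Incubation – overnight compound and PED6 incubation · Technique – visual fluorescence microscopy scoring of gall bladder, gut · Read-out basis – visual per-well fluorescence inhibition score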

Assay [9] in a line: loss of swimming-algae plug formation – whole organism, Chlamydomonas reinhardtii, WT vs cilia-less mutant, absorbance, 96-well, primary screen (AID 463189;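 active = inhibition at or above 50% relative to wild type and mutant plate controls; inactive = inhibition below 50%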;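 also: 0% = wild type cc124 cells in DMSO and 100% = ciliumless bld1 mutant cells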). To be noted: Chlamydomonas reinhardtii gravitaxis, OD600 absorbance, 2 days; at 10 µM; stronger effect = higher value.
[10] abbreviates: measured here: cell density z-score.
Where [11] appears, read: measured here: nuclear c-Myc green intensity z-score.
[12] abbreviates: measured here: nuclear pErk red intensity z-score, stronger effect = higher value.

The structures appear in SMILES notation. The source made the active and inactive calls.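 The calls were made as follows, unless noted: active = NADPH fluorescence slope more negative than the mean of all samples by about 3 SD, 99.7% confidence; inactive = the rest.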

Sequence of Alpha-2C adrenergic receptor (Homo sapiens) (P18825 whole entry, looked up): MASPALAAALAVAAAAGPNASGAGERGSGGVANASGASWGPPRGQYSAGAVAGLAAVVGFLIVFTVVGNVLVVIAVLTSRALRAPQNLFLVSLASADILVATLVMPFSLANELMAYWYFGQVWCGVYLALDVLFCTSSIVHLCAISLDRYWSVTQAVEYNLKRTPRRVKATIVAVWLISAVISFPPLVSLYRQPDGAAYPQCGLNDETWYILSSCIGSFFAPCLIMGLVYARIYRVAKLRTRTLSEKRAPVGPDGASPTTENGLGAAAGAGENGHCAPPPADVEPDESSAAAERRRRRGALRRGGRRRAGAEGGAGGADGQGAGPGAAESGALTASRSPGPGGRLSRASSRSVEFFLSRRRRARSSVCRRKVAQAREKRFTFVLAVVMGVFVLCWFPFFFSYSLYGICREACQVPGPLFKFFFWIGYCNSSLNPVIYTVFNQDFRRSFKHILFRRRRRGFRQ
Sequence of Voltage-gated potassium channel subunit beta-2 (Rattus norvegicus) (P62483 whole entry, looked up): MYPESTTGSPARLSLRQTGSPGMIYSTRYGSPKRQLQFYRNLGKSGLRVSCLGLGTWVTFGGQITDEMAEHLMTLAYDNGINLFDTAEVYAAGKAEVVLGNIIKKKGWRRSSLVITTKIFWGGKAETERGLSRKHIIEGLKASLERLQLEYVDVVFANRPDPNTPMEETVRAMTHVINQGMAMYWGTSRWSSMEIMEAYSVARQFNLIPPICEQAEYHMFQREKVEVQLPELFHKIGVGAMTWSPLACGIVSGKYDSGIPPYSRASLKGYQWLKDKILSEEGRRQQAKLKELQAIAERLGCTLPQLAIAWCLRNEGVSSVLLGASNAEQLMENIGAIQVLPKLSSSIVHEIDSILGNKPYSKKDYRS
Sequence of Dual specificity protein phosphatase 6 (Homo sapiens) (Q16828 whole entry, looked up): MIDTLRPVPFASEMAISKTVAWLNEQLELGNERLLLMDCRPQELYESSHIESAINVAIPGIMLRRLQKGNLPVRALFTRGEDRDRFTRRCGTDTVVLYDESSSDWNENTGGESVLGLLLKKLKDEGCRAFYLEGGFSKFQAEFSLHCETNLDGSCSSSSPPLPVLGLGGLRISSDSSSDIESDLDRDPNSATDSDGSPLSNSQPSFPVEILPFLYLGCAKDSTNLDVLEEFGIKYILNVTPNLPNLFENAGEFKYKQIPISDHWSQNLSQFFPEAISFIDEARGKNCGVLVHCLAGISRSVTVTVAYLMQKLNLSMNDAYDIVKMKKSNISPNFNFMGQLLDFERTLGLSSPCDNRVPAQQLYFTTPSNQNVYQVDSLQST

Consider `N#CC(C(=O)NC1CC1)c1nc2ccccc2nc1N1CCN(C/C=C/c2ccccc2)CC1` (stereo unspecified), for which the cell count in assay [1] amounted to 507. Further, the inhibition (as a rule, the relative decrease from the control value, in per cent) in assay [1] is -4.6% (inactive); in assay [2], -99.8% (inactive); in assay [4] it was 2.46% (inactive); in assay [9] it was 26.9% (inactive). Moreover, in assay [2], the nuclei count was found to be 164%. Moreover, the z-score is -0.376 in assay [3] (setting [10]), 0.378 in [3] (setting [11]) and 1.69 in assay [3] (setting [12]). For the same compound, the fluorescence slope in assay [5] was -0.304 (inactive). For the same compound, the NADPH fluorescence slope in [6] is -1.2e-05 (inactive). Further, the slope in assay [7] was -0.000245 (inactive). The compound was classed as inactive in assay [8].
On to `O=C(Nc1ccc(Cl)cn1)C1CCCN1S(=O)(=O)c1ccccc1` (stereo unspecified), for which the cell count in assay [1] was determined as 365. Further, the inhibition in [1] is 4.7% (inactive); in assay [2], -101% (inactive); in [4] it was 11.3% (inactive); in assay [9] it was -3.35% (inactive). The nuclei count in [2] turned out to be 154%. Besides, the z-score in [3] (setting [10]) was 2.19; in assay [3] (setting [11]), 0.087; in assay [3] (setting [12]), -0.0829. Moreover, in assay [5], the fluorescence slope is -0.415 (inactive). Besides, in assay [6], the NADPH fluorescence slope was -4e-05 (inactive). Also, the slope in assay [7] is 0.00596 (inactive). Moreover, in [8], the result was inactive.
For `Cn1c(=O)c2c(nc(N3CCN(Cc4ccccc4)CC3)n2CC(=O)c2ccccc2)n(C)c1=O`, the cell count in [1] is 669. The inhibition in assay [1] is 0.5% (inactive); in assay [2] it was -198% (inactive); in [4] it was 7.73% (inactive); in assay [9], -14.6% (inactive). Also, the nuclei count in assay [2] was 155%. Moreover, the z-score in assay [3] (setting [10]) is 0.319; in assay [3] (setting [11]), -0.211; in assay [3] (setting [12]), 0.974. In addition, the fluorescence slope in [5] is -0.533 (inactive). Moreover, in assay [6], the NADPH fluorescence slope was -0.000101 (inactive). The slope in [7] is 0.00454 (inactive). In assay [8], the call was inactive.
Turning to `CCN1CCCC1Cn1cnc2c([nH]c3ccc(C)cc32)c1=O` (stereo unspecified), in [1], the cell count was determined as 319. For the same compound, the inhibition in assay [1] was -6.8% (inactive); in [2], 13.2% (inactive); in [4] it was 9.42% (inactive); in assay [9], 128% (active). This compound had a nuclei count in assay [2] of 160%. Moreover, the z-score in [3] (setting [10]) is -0.0977; in assay [3] (setting [11]) it was 0.977; in assay [3] (setting [12]), 0.149. For the same compound, in [5], the fluorescence slope was -0.357 (inactive). In addition, the NADPH fluorescence slope in [6] is -0.000123 (inactive). For the same compound, the slope in assay [7] is 0.00693 (inactive). The compound was called inactive in [8].
For `COc1ccc(C2CC(C(F)(F)F)n3ncc(C(=O)NCC4CCCO4)c3N2)cc1OC` (stereo unspecified), the cell count in assay [1] amounted to 536. In addition, the inhibition in assay [1] is -1.8% (inactive); in assay [2] it was 12.3% (inactive); in [4], 3.66% (inactive); in assay [9], -9.44% (inactive). Further, the nuclei count in [2] was 132%. Moreover, the figures for the z-score in assay [3] (setting [10]), in [3] (setting [11]) and in assay [3] (setting [12]) were -0.241, -1.11 and 1.35, respectively. In addition, in assay [5], the fluorescence slope was -0.51 (inactive). The NADPH fluorescence slope in assay [6] is -6.1e-05 (inactive). In addition, the slope in assay [7] was 0.00469 (inactive). Besides, the result in assay [8] was inactive.
With `Cc1nn(-c2ccccc2)c2c1C(c1ccc(F)cc1F)C(C#N)=C(N)O2` (stereo unspecified), in [1], the cell count was determined as 611. Moreover, the inhibition in assay [1] was -19.6% (inactive); in [2] it was 17.2% (inactive); in assay [4] it was 19.1% (inactive); in assay [9], 18.8% (inactive). The same compound displayed a nuclei count in assay [2] of 184%. The results for the z-score in assay [3] (setting [10]), in assay [3] (setting [11]) and in assay [3] (setting [12]) were 0.29, -0.619 and 0.392, respectively. Besides, in assay [5], the fluorescence slope is -0.41 (inactive). Moreover, in [6], the NADPH fluorescence slope was -2.3e-05 (inactive). Also, in assay [7], the slope was 0.00636 (inactive). Also, the compound was called inactive in [8].
Turning to `O=C1OC(Nc2ccc(Br)cc2F)c2ccccc21` (stereo unspecified), the cell count in assay [1] came to 426. The inhibition was -1.6% (inactive) in [1], -16.9% (inactive) in assay [2], -2.91% (inactive) in [4] and -4.19% (inactive) in assay [9]. Further, in [2], the nuclei count turned out to be 149%. In addition, the z-score in [3] (setting [10]) was 0.057; in assay [3] (setting [11]) it was -0.568; in assay [3] (setting [12]) it was 0.211. Besides, the fluorescence slope in assay [5] was -0.383 (inactive). In assay [6], the NADPH fluorescence slope was -4.6e-05 (inactive). Moreover, the slope in assay [7] was 0.00575 (inactive). For the same compound, the call in [8] was inactive.
